Measured values: PMC5379986 (The Journal of Experimental Medicine, 2017)

Legend:
CR3^kd cells = assay: Cell-based Aβ degradation assay with LA-1 treatment in CR3 knockdown cells; settings: CR3 knockdown BV2 cells; Fig. 4 B
Summary of the method: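 CR3kd BV2 cells carried a stable CD11b-targeting shRNA lentivirus; controls carried empty vector. Lines were selected with 5 µg/ml puromycin and sorted for CD11b <80% of control. Cells were seeded at 250,000/well and attached overnight. Test compound or vehicle in serum-free DMEM was added 30 min before 1 µg/ml Aβ1-42. Timed samples went into 2× protease inhibitor. Total Aβ was measured by electrochemiluminescent ELISA (21D12 capture, 3D6 detection, Aβ1-40 standards).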

[1] = test system: APP-overexpressing Chinese hamster ovary cells; assay: APP expression and processing after LA-1 treatment; type: cell-based; settings: APP-overexpressing CHO cells, lysates and supernatants after 6 h; Fig. S2 A–F
Summary of the method: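 Cells were APP-overexpressing CHO cells exposed to test compound in serum-free culture medium. Lysates and supernatants were harvested after 6 h.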

[2] = Mass spectrometric analysis of LA-1 in brain and plasma; type: in vivo, mouse; settings: concluded from brain levels after single i.p. dose, perfused brains
Summary of the method: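 Male C57BL/6 mice received 500 µl of 50 µM test compound i.p., three mice per time point, sampled from 5 min to 8 h. EDTA plasma and PBS-perfused hemibrains were collected; brain was homogenised in water. Extracts diluted in methanol/acetonitrile were analysed by C18 LC-MS/MS (isocratic 85% acetonitrile, MRM m/z 420.103→375.800 and 420.103→230.000). Levels were interpolated from spiked-matrix standard curves by cubic regression.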

[3] = test system: acutely isolated microglia and PBMCs; type: in vivo, mouse; settings: after 10 d of LA-1 injections; n = 5 mice per group; Fig. S2 I, J
Summary of the method: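 Mice received 500 µl of 50 µM test compound or DMSO vehicle in PBS i.p. daily for 10 d. Microglia were isolated from perfused, enzymatically dissociated brains with CD45 microbeads, and PBMCs by Ficoll. Cells were kept on ice, washed and Fc-blocked 15 min. They were then stained 30 min with labelled antibodies against CD162, CD62L, CD18, CD54, CD14, CD49d, CD11a and CD11b.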

primary microglia = assay: qPCR analysis of mRNA from primary microglia of LA-1-treated mice; type: in vivo, mouse; settings: microglia from LA-1-treated mice, qPCR normalized to GAPDH, n = 5
Summary of the method: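 Mice received test compound i.p. daily for 10 d (500 µl of 50 µM; DMSO/PBS vehicle). Microglia were isolated from perfused, dissociated brains with CD45 microbeads and frozen immediately for RNA. cDNA diluted 1:20 was amplified with SYBR Green. Expression was calculated by ΔΔCt relative to GAPDH.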

ISF Aβ = type: in vivo, mouse; settings: 4-h LA-1 infusion and 12-h washout; n = 2 mice; Fig. 5 D, E
Summary of the method: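 A 38-kD cutoff microdialysis probe was placed in the left hippocampus (bregma −3.1, midline −2.5, 3.2 mm below dura, 12°). It was perfused at 1 µl/min with 0.15% BSA artificial CSF, pH 7.35. After 8 h baseline, test compound was reverse-dialysed at 100 µM. Fractions were collected every 60–90 min, and Aβ40 was measured by sandwich ELISA (mHJ2 capture, mHJ5.1 detection). Male mice were used.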

For `O=C(O)c1ccc(-c2ccc(/C=C3\SC(=S)N(Cc4ccccc4)C3=O)o2)cc1` [LA-1, Leukadherin 1], the “LA-1 effect on Aβ degradation in CR3^kd cells” value (CR3^kd cells) was “absent”, the “APP expression and processing” value [1] was “did not change” and the BBB penetration [2] was “demonstrating BBB penetration”. The “Vascular adhesion markers on acutely isolated microglia and PBMCs” value [3] was “no changes”, the “tPA mRNA in microglia” value (primary microglia; Fig. 4 E) was “significant increase” and the “MMP2 or MMP9 mRNA levels in microglia” value (primary microglia; Fig. 4 F) was “did not observe differences”. The “Reversibility of ISF Aβ reduction after exchanging drug for perfusion buffer” value (ISF Aβ) was “reversible”.
